Measurements as given in ChEMBL document CHEMBL1240337, “Identification of proteases that regulate erythrocyte rupture by the malaria parasite Plasmodium falciparum” (Nat Chem Biol, 2008).
Activity calls are given as the source filed them. The calls are words filed in the database; no cut-off is given here.

What was measured:
Plasmodium falciparum [1] = assay: Antiplasmodial activity against Plasmodium falciparum schizont infected in human erythrocytes assessed as effect on parasite ring-to-schizont morphology at 1 to 50 uM after 24 by propidium iodide staining-based FACS analysis; assay type: functional, organism-based
[2] = Cytotoxicity against african green monkey BSC1 cells after 24 hrs by celltiter glo assay; assay type: cell-based; conditions: chlorocebus aethiops, bsc-1, 24 h
Summary of the method: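 BSC-1 African green monkey kidney epithelial cells exposed to compounds; viability read by CellTiter-Glo luminescence.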

Plasmodium falciparum [3] = assay: Antiplasmodial activity against Plasmodium falciparum infected in human erythrocytes assessed as effect on parasite morphology by Giemsa staining; assay type: functional, organism-based
Summary of the method: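 Giemsa-stained thin blood films were read from schizonts exposed at 36 h post invasion to 10 µM inhibitor, to assess rupture and morphology.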

[4] = molecular target: T1, Cysteine proteinase falcipain-1 (Plasmodium falciparum 3D7) (UniProt Q8I6V0); assay: Inhibition of Plasmodium falciparum 3D7 falcipain-1 by fluorescence spectrophotometry
T1 sequence (whole entry): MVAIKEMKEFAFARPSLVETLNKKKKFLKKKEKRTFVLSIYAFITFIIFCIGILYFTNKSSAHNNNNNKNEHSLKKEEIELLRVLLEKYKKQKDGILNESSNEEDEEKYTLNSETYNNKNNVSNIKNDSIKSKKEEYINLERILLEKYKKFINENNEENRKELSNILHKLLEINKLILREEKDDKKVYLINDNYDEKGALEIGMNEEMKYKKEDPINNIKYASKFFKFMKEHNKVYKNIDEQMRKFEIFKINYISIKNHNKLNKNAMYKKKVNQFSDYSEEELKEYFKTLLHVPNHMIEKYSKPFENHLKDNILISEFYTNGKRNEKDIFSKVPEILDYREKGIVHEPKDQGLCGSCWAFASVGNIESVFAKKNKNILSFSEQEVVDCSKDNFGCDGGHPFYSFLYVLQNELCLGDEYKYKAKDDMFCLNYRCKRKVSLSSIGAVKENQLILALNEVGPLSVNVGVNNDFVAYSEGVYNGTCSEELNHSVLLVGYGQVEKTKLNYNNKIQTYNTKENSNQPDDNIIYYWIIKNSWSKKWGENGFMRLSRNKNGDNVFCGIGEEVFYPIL

Plasmodium falciparum [5] = assay: Antiplasmodial activity against Plasmodium falciparum schizont infected in human erythrocytes assessed as effect on schizont morphology at 1 to 50 uM after 24 by propidium iodide staining-based FACS analysis; assay type: functional, organism-based

Row | inhibition [4] | Compound | Activity (Plasmodium falciparum [1]) | Activity [2] | Activity (Plasmodium falciparum [3]) | Activity (Plasmodium falciparum [5])
1 | Active | CCC[C@H](N)C(=O)N[C@H](/C=C/S(=O)(=O)c1ccccc1)CCc1ccccc1 | inactive | Non-toxic | inactive | inactive
2 | Active | C[C@H](N)C(=O)N[C@H](/C=C/S(=O)(=O)c1ccccc1)CCc1ccccc1 | inactive | Non-toxic | inactive | inactive
